Measured values collected from several papers.
Compare with care: the assays were run in different laboratories.
Target: Serine/threonine-protein kinase ULK3 (ULK3, Homo sapiens, UniProt Q6PHR2)
One construct used (Q6PHR2 1-472): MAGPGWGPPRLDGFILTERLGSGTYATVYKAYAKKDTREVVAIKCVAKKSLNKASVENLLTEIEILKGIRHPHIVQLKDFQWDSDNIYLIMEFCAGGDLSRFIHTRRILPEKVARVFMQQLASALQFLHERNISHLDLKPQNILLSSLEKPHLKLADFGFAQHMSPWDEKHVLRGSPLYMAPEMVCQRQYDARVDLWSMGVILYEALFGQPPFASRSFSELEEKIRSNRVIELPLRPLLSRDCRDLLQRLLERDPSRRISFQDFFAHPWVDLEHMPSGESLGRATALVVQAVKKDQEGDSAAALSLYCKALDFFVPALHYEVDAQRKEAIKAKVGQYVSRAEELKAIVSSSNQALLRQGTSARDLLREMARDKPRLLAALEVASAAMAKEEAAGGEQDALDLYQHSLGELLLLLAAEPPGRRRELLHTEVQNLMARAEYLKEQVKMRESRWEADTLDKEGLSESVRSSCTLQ

COc1cc2ncnc(Nc3ccc(F)c(Cl)c3)c2cc1OCCCN1CCOCC1 has a remaining signal of 108% (cell-free assay; 0.5 µM).
Cc1ccc(C(=O)Nc2ccc(CN3CCN(C)CC3)c(C(F)(F)F)c2)cc1C#Cc1cnc2cccnn12 gave a remaining activity of 61% (enzyme activity, inhibitor; 23.5 nM).
Cc1cnc(NC2CCOCC2)nc1-n1cnc(C(=O)NC(CN)c2cc(F)cc(Cl)c2)c1 (centres unmarked) gave a remaining activity of 91% (enzyme activity, inhibitor, radiometric; 1 µM).
Oc1cccc(-c2nc(N3CCOCC3)c3oc4ncccc4c3n2)c1 gave a remaining signal of 99.7% (cell-free assay; 0.5 µM).
C[C@@H](c1cccc(C#N)c1)n1cc(Cl)cc(C(N)=O)c1=N gave a remaining binding of 75% (cell-free assay, competition with immobilised ligand; 1 µM).
For Cc1cc(NC(=O)c2cccc3cc(-c4cccc5[nH]nc(N)c45)ccc23)ccc1F, the activity vs control was 98% (enzyme activity, inhibitor; 0.1 µM).
For O=C(Nc1cnn(-c2csc(C(=O)NC3COC3)c2)c1)Nc1c(F)cccc1Cl, the remaining activity was 76.6% (enzyme activity, inhibitor; 5 µM).
C[C@@]1(Cc2ccc(C#N)cc2)C(=O)N(c2cc(Cl)cc(Cl)c2)c2ncc(C(=O)NC3(c4nc(C5CCC5)no4)CC3)n21 has a remaining binding of 100% (cell-free assay, competition with immobilised ligand; 1 µM).
The remaining signal of COc1cc2c(Nc3ccc(Br)cc3F)ncnc2cc1OCC1CCN(C)CC1 is reported as 105% (cell-free assay; 0.5 µM).
COc1cc(-c2cn(C3CCc4ccccc4N(CC(F)(F)F)C3=O)nn2)ccc1-n1ccc(C)n1 (centres unmarked) gave a remaining binding of 61% (cell-free assay, competition with immobilised ligand; 1 µM).
Clc1ccc(Nc2nnc(Cc3ccncc3)c3ccccc23)cc1 gave a remaining signal of 101% (cell-free assay; 0.5 µM).
With CC(C)(O)[C@H]1CC[C@H](Nc2ccc3ncc(-c4cccc(C(F)(F)F)c4)n3n2)CC1 the remaining activity was 86.2% (enzyme activity, inhibitor; 1 µM).
CCCS(=O)(=O)Nc1ccc(F)c(C(=O)c2c[nH]c3ncc(-c4ccc(Cl)cc4)cc23)c1F has an inhibition of < 10% (enzyme activity, inhibitor; 1 µM).
Cn1nc(C(F)(F)F)cc1-c1cnc(N2CCc3cc(S(=O)(=O)Nc4c(F)cc(Cl)cc4F)cc(N4CCCC4=O)c32)nc1 has a remaining binding of 100% (cell-free assay, competition with immobilised ligand; 1 µM).
